# Assay results from PMC4062594 (Nature chemical biology, 2014).
# Substitutions are numbered along the chain they refer to. “Also recorded” adds a separate entry of the source.
# Key:
# [1] = target: T1, PTP1B1-405 V370P (Homo sapiens, UniProt P18031, V370P); experiment: PTP assay, helix α9′ point mutant; assay type: biochemical; conditions: S372P, R373P versus wild type
# T1 sequence (P18031 1-405 V370P): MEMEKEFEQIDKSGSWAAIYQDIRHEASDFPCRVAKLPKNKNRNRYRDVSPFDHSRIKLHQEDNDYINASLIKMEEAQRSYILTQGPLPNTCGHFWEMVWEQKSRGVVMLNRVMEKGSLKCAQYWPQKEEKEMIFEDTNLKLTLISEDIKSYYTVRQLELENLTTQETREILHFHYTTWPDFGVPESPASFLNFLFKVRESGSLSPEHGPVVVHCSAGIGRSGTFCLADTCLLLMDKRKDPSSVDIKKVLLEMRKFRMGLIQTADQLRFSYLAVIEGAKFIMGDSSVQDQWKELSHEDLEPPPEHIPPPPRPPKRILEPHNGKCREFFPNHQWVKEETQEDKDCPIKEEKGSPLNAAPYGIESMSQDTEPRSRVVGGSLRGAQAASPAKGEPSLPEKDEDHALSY
# [2] = target: T2, PTP1B1-321 (Homo sapiens, UniProt P18031); experiment: PTP assay with DiFMUP substrate; assay type: biochemical
# T2 sequence (P18031 1-321): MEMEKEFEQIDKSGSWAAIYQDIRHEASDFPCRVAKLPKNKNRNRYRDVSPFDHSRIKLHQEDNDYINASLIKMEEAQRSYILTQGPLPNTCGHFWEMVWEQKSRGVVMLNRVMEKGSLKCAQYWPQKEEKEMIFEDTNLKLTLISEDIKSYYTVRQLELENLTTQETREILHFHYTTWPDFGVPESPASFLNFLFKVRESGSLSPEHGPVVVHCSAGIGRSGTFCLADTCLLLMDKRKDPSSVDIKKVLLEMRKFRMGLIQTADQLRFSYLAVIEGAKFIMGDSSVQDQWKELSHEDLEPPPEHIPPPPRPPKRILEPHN
# [3] = target: T3, PTP1B1-405 (Homo sapiens, UniProt P18031); experiment: Direct binding assay with [3H]-MSI-1436
# T3 sequence (P18031 1-405): T1 sequence (P18031 1-405 V370P) with P370V
# [4] = target: T3, PTP1B1-405; experiment: Limited proteolysis with trypsin; conditions: saturating concentrations of MSI-1436 (5 μM)
# [5] = tested on: BT474 xenografts re-expressing wild type or L192A/S372P PTP1B; experiment: BT474 xenografts with PTP1B suppressed and re-expressed; assay type: in vivo, mouse; conditions: 5 mg/kg, two independent experiments
# Summary of the method: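 BT474 cells with PTP1B suppressed by RNAi and re-expressing wild type or mutant PTP1B were used. Luciferase-expressing cells (5×10^6) were injected orthotopically into mammary fat pads of SCID-beige mice in 1:1 DMEM/growth factor-reduced Matrigel. Mice were randomised to saline or test compound 5 mg/kg i.p. every third day. Tumours were followed by luciferin imaging and by palpation (volume = width2 × length/2) three times weekly.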
# [6] = tested on: NDL2 mammary tumors and lung metastasis; experiment: NDL2 transgenic mouse model of breast cancer; assay type: in vivo
# Summary of the method: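 NDL2 mice with palpable tumours were randomised to saline or test compound (5 or 10 mg/kg, 100 μl) i.p. every third day for 45 days, using freshly prepared solutions. Animals were killed after 45 d, and tumours were removed, counted and weighed. Whole lungs were sectioned, H&E-stained and scored for metastases. Groups had six animals; Student t-test was used.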
# [7] = tested on: BT-474 cells; experiment: Cell migration assay; assay type: cell-based; conditions: HER2-positive, MSI-1436 5 µM
# [8] = target: T4, PTP1B (1-346) (Homo sapiens, UniProt P18031); experiment: PTP assay, truncation mutant; assay type: biochemical; conditions: similar to PTP1B1-321
# T4 sequence (P18031 1-346): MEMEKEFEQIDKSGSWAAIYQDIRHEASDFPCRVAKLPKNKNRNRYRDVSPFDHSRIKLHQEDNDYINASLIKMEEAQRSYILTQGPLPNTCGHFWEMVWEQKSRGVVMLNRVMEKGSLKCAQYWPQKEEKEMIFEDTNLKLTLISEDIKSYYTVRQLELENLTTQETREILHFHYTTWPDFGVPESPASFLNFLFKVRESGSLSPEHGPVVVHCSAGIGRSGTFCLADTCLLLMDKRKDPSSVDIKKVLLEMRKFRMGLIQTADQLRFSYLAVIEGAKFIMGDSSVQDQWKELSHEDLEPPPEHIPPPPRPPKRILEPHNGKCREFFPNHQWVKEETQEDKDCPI
# Summary of the method: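 Continuous fluorescence PTP assay with 10 nM purified PTP1B and 10 μM DiFMUP substrate. Emission at 450 nm was monitored for 20 minutes.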
# [9] = target: T5, PTP1B in tumor lysates from NDL2 mice (Mus musculus, UniProt P35821); experiment: Binding assay with bead-immobilized compound in tumor lysates; conditions: confirmed by immunoblotting
# T5 sequence (P35821 1-432): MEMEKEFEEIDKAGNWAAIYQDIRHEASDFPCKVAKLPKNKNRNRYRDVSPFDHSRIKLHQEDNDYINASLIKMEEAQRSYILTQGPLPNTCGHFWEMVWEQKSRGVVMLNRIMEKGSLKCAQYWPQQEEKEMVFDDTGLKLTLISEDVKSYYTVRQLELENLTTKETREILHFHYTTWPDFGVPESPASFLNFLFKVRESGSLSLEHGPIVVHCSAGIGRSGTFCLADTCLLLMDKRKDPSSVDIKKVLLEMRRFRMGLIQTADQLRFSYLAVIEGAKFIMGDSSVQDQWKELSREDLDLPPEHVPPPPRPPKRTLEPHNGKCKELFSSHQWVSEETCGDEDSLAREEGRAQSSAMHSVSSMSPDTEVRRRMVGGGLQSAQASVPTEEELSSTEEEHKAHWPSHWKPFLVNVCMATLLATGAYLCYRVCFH
# Summary of the method: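 Test compound was coupled through its primary amine to NHS-activated magnetic beads (1 mM, 100 mM triethylamine, 8 h, 4°C), and free NHS groups were blocked with 0.8 M aminoethanol. Beads were incubated with 0–1 mg NDL2 tumour lysate protein and washed. Bound protein was eluted by heat in SDS sample buffer, run on 10% SDS-PAGE and identified by immunoblotting. Beads carrying a related amine compound served as negative control.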
# [10] = 5 mg/kg intraperitoneally every third day, relative to control
smiles,measurement,setting,value
"CC(C)[C@@H](CC[C@@H](C)[C@H]1CC[C@H]2[C@@H]3[C@H](O)C[C@H]4C[C@@H](NCCCNCCCCNCCCN)CC[C@]4(C)[C@H]3CC[C@]12C)OS(=O)(=O)O [MSI-1436, Trodusquemine]",increase of Ki by helix-destabilizing Pro mutations,[1],10–20 fold
same,mode of inhibition,[2],reversible non-competitive inhibitor
same,Hill coefficient,[3]; Hill plot,1.3
same,stoichiometry,[3]; scintillation counting,2 mol/mol
same,sensitivity to trypsin,[4],more trypsin-resistant state
same,sensitivity of xenografts re-expressing wild type PTP1B versus mutant protein,[5],more sensitive
same,tumor number,[6]; [10],marked decrease
same,tumor size,[6]; [10],marked decrease
same,lung metastasis,[6]; 5 or 10 mg/kg intraperitoneally every third day,essentially abrogated
same,migration,[7],attenuated migration
same,inhibitory potency compared to PTP1B1-405 and PTP1B1-394,[8],lower
same,retention of 50 kDa band (PTP1B) by compound beads,[9],PTP1B was cleared from the lysate; also recorded: retained
